From ChEMBL document CHEMBL1144934, “Efficacious and orally bioavailable thrombin inhibitors based on a 2,5-thienylamidine at the P1 position: discovery of N-carboxymethyl-d-diphenylalanyl-l-prolyl[(5-amidino-2-thienyl)methyl]amide” (J Med Chem, 2003)

Experiments:
Prothrombin = Prothrombin (Homo sapiens, UniProt P00734); test: In vitro inhibition constant (Ki) against human thrombin
[1] = Bioavailability in rat; format: ADME, organism-based; conditions: in vivo
[2] = Area under curve (AUC) was determined after intravenous dosing at 10 mg/kg in rat; format: ADME, organism-based; parameters: dose 10 mg/kg, route intravenous; conditions: in vivo
In short: (§1)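 Male Sprague–Dawley rats (250–300 g), femoral artery and vein cannulated under light ether anesthesia; after recovery, 10 mg/kg given via femoral vein. Arterial blood sampled at 0, 1, 5, 15, 30, 60, 90, 120, 180, 240 min, collected into heparinized tubes, deproteinized with 2 volumes methanol, centrifuged; supernatant analyzed by HPLC (0.1% TFA/acetonitrile 81:19).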

[3] = Area under curve (AUC) was measured after oral dosing at 30 mg/kg in rat; format: ADME, organism-based; parameters: dose 30 mg/kg, route oral; conditions: in vivo
[4] = Steady state volume of distribution (Vdss) was determined after intravenous dosing at 10 mg/kg in rat; format: ADME, organism-based; parameters: dose 10 mg/kg, route intravenous; conditions: in vivo, read-out: Vdss; in short: as §1
[5] = Half life of compound was determined after intravenous dosing at 10 mg/kg in rat; format: ADME, organism-based; parameters: dose 10 mg/kg, route intravenous; conditions: in vivo; in short: as §1
[6] = Clearance value was determined after intravenous dosing at 10 mg/kg in rat; format: ADME, organism-based; parameters: dose 10 mg/kg, route intravenous; conditions: in vivo; in short: as §1
[7] = Maximal plasma concentration in rats after 30 mg/kg oral dose; format: ADME, organism-based; parameters: dose 30 mg/kg, route oral; conditions: rat
[8] = In vitro metabolic stability was determined using liver S9 fraction from dog at initial concentration of 20 uM; format: ADME, Canis lupus familiaris; conditions: read-out: Recovery
In short: (§2)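 Liver S9 (9000g supernatant of homogenate in Tris-acetate pH 7.4, KCl, EDTA) from rat, dog, monkey (pooled, n = 2) or human (n = 2); 20 µM final compound with NADPH generating system and S9 6.72 mg/mL in 100 mM phosphate pH 7.4, 37 °C. Samples methanol-deproteinized, HPLC; recovery after 30 min reported; no-NADPH control.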

[9] = In vitro metabolic stability was determined using liver S9 fraction from human at initial concentration of 20 uM; format: ADME; conditions: liver S9 fraction, read-out: Recovery; in short: as §2
[10] = In vitro metabolic stability was determined using liver S9 fraction from rat at initial concentration of 20 uM; format: ADME; conditions: read-out: Recovery; in short: as §2
Rattus norvegicus [11] = test: In vivo inhibition of thrombus formation in thromboplastin-induced deep vein thrombosis (DVT) rat model after iv bolus dosing at 1 mg/kg; format: functional
Rattus norvegicus [12] = test: Ex vivo activated clotting time was measured in rat plasma at 1 mg/kg; format: functional
[13] = In vitro metabolic stability was determined using liver S9 fraction from monkey at initial concentration of 20 uM; format: ADME, subcellular; conditions: simiiformes, read-out: Recovery; in short: as §2
Rattus norvegicus [14] = species: Rattus norvegicus; test: Ex vivo concentration of inhibitor to double the activated clotting time was measured in rat plasma; format: functional
Rattus norvegicus [15] = species: Rattus norvegicus; test: In vitro concentration of inhibitor to double the activated partial thromboplastin time was evaluated in rat; format: functional

CN(C(=O)C(NS(=O)(=O)c1ccc2ccccc2c1)c1ccc(C(=N)NN)cc1)C1CCCC1 (stereo not given)
Ki (Prothrombin): 0.4 nM

COC(=O)N[C@@H](C(=O)N1CCC[C@H]1C(=O)NCc1ccc(C(=N)N)cc1)C(c1ccccc1)c1ccccc1
bioavailability [1]: 6%
AUC [2]: 56800 ng·h/mL
AUC [3]: 9900 ng·h/mL
Vd [4]: 0.174 L/kg
half-life [5]: 69 min
clearance [6]: 3 mL/min/kg
Cmax [7]: 4000 ng/mL
remaining at 20 µM [8]: 65%
remaining at 20 µM [9]: 86%
remaining at 20 µM [10]: 80%
inhibition in vivo at 1 mg/kg (Rattus norvegicus [11]): 100%
ACT (Rattus norvegicus [12]): 6.8
remaining at 20 µM [13]: 39%

COC(=O)N[C@@H](C(=O)N1CCC[C@H]1C(=O)NCc1coc(C(=N)N)c1)C(c1ccccc1)c1ccccc1
AUC [3]: 18600 ng·h/mL
Cmax [7]: 7100 ng/mL
Ki (Prothrombin): 1.4 nM

COC(=O)N[C@@H](C(=O)N1CCC[C@H]1C(=O)NCc1ccc(C(=N)N)s1)C(c1ccccc1)c1ccccc1
bioavailability [1]: 8%
AUC [2]: 31200 ng·h/mL
AUC [3]: 7100 ng·h/mL
Vd [4]: 0.152 L/kg
half-life [5]: 53 min
clearance [6]: 5.4 mL/min/kg
Cmax [7]: 4100 ng/mL
remaining at 20 µM [8]: 91%
remaining at 20 µM [9]: 38%
remaining at 20 µM [10]: 60%
inhibition in vivo at 1 mg/kg (Rattus norvegicus [11]): 93%
ACT (Rattus norvegicus [12]): 5.2
Concentration to double activated clotting time (Rattus norvegicus [14]): 3.75 µM
APTT (Rattus norvegicus [15]): 2.85 µM
Ki (Prothrombin): 0.015 nM
remaining at 20 µM [13]: < 10%
APTT (Homo sapiens): 0.34 µM

COC(=O)N[C@@H](C(=O)N1CCC[C@H]1C(=O)NCc1csc(C(=N)N)c1)C(c1ccccc1)c1ccccc1
bioavailability [1]: 7%
AUC [2]: 102000 ng·h/mL
Vd [4]: 0.23 L/kg
half-life [5]: 45 min
clearance [6]: 1.7 mL/min/kg
Cmax [7]: 8600 ng/mL
remaining at 20 µM [8]: 83%
remaining at 20 µM [9]: 13%
remaining at 20 µM [10]: 49%
inhibition in vivo at 1 mg/kg (Rattus norvegicus [11]): 98%
ACT (Rattus norvegicus [12]): 3.7
Concentration to double activated clotting time (Rattus norvegicus [14]): 6.86 µM
APTT (Rattus norvegicus [15]): 5.2 µM
Ki (Prothrombin): 0.6 nM
remaining at 20 µM [13]: < 10%
APTT (Homo sapiens): 0.37 µM

N=C(N)c1csc(CNC(=O)[C@@H]2CCCN2C(=O)[C@H](NS(N)(=O)=O)C(c2ccccc2)c2ccccc2)c1
Cmax [7]: 2000 ng/mL
Ki (Prothrombin): 0.02 nM

N=C(N)c1ccc(CNC(=O)[C@@H]2CCCN2C(=O)[C@H](NS(N)(=O)=O)C(c2ccccc2)c2ccccc2)cn1
AUC [3]: 4100 ng·h/mL
Cmax [7]: 1600 ng/mL

COC(=O)N[C@@H](C(=O)N1CCC[C@H]1C(=O)NCc1ccc(C(=N)N)nc1)C(c1ccccc1)c1ccccc1
bioavailability [1]: 11%
AUC [2]: 80400 ng·h/mL
AUC [3]: 26100 ng·h/mL
Vd [4]: 0.139 L/kg
half-life [5]: 81 min
clearance [6]: 2.1 mL/min/kg
Cmax [7]: 14000 ng/mL
inhibition in vivo at 1 mg/kg (Rattus norvegicus [11]): 100%
ACT (Rattus norvegicus [12]): 6
Ki (Prothrombin): 0.017 nM

N=C(N)c1ccc(CNC(=O)[C@@H]2CCCN2C(=O)[C@H](NS(N)(=O)=O)C(c2ccccc2)c2ccccc2)s1
bioavailability [1]: 11%
AUC [2]: 14400 ng·h/mL
AUC [3]: 4700 ng·h/mL
Vd [4]: 0.31 L/kg
half-life [5]: 34 min
clearance [6]: 11.6 mL/min/kg
remaining at 20 µM [8]: 96%
remaining at 20 µM [9]: 86%
remaining at 20 µM [10]: 84%
inhibition in vivo at 1 mg/kg (Rattus norvegicus [11]): 100%
Concentration to double activated clotting time (Rattus norvegicus [14]): 2.09 µM
APTT (Rattus norvegicus [15]): 1.5 µM
remaining at 20 µM [13]: 81%
APTT (Homo sapiens): 0.19 µM

N=C(N)c1cc(CNC(=O)[C@@H]2CCCN2C(=O)[C@H](NS(N)(=O)=O)C(c2ccccc2)c2ccccc2)cs1
Cmax [7]: 500 ng/mL
Ki (Prothrombin): 0.16 nM

CS(=O)(=O)N[C@@H](C(=O)N1CCC[C@H]1C(=O)NCc1ccc(C(=N)N)s1)C(c1ccccc1)c1ccccc1.N=C(N)c1ccccc1
AUC [3]: 1420 ng·h/mL
Cmax [7]: 1300 ng/mL
Ki (Prothrombin): 0.005 nM

CS(=O)(=O)N[C@@H](C(=O)N1CCC[C@H]1C(=O)NCc1ccc(C(=N)N)cc1)C(c1ccccc1)c1ccccc1
AUC [3]: 4380 ng·h/mL
Cmax [7]: 2800 ng/mL

N=C(N)c1ccc(CNC(=O)[C@@H]2CCCN2C(=O)[C@H](NS(N)(=O)=O)C(c2ccccc2)c2ccccc2)c(F)c1
AUC [3]: 1480 ng·h/mL
Cmax [7]: 1100 ng/mL
Ki (Prothrombin): 0.01 nM

CC1CNc2c(cccc2S(=O)(=O)N[C@@H](CCCNC(=N)N)C(=O)N2CC[C@@H](C)C[C@@H]2C(=O)O)C1 (stereo not given in full) [ARGATROBAN]
inhibition in vivo at 1 mg/kg (Rattus norvegicus [11]): 82%
ACT (Rattus norvegicus [12]): 1.9
Concentration to double activated clotting time (Rattus norvegicus [14]): 1.97 µM
APTT (Rattus norvegicus [15]): 2.5 µM
APTT (Homo sapiens): 0.57 µM

COC(=O)N[C@@H](C(=O)N1CCC[C@H]1C(=O)NCc1cc(C(=N)N)cs1)C(c1ccccc1)c1ccccc1
Cmax [7]: 4600 ng/mL
Ki (Prothrombin): 0.17 nM

N=C(N)c1ccc(CNC(=O)[C@@H]2CCCN2C(=O)[C@H](NS(N)(=O)=O)C(c2ccccc2)c2ccccc2)o1
AUC [3]: 2270 ng·h/mL
Cmax [7]: 1000 ng/mL
Ki (Prothrombin): 0.43 nM

N=C(N)c1ccc(CNC(=O)[C@@H]2CCCN2C(=O)[C@H](NS(N)(=O)=O)C(c2ccccc2)c2ccccc2)cc1
bioavailability [1]: 8%
AUC [2]: 19700 ng·h/mL
AUC [3]: 4530 ng·h/mL
Vd [4]: 0.297 L/kg
half-life [5]: 45 min
clearance [6]: 8.6 mL/min/kg
Cmax [7]: 2800 ng/mL
remaining at 20 µM [8]: 93%
remaining at 20 µM [9]: 92%
remaining at 20 µM [10]: 90%
inhibition in vivo at 1 mg/kg (Rattus norvegicus [11]): 100%
ACT (Rattus norvegicus [12]): 11
Concentration to double activated clotting time (Rattus norvegicus [14]): 1.23 µM
APTT (Rattus norvegicus [15]): 1.24 µM
remaining at 20 µM [13]: 87%
APTT (Homo sapiens): 0.14 µM

N=C(N)c1ccc(CNC(=O)[C@@H]2CCCN2C(=O)[C@H](NCCC(=O)O)C(c2ccccc2)c2ccccc2)s1
Ki (Prothrombin): 0.01 nM

N=C(N)c1ccc(CNC(=O)[C@@H]2CCCN2C(=O)[C@H](NCC(=O)O)C(c2ccccc2)c2ccccc2)cc1
AUC [3]: 2000 ng·h/mL
Cmax [7]: 1300 ng/mL
remaining at 20 µM [8]: 95%
remaining at 20 µM [9]: 97%
remaining at 20 µM [10]: 87%
Ki (Prothrombin): 0.013 nM
remaining at 20 µM [13]: 80%

N=C(N)c1ccc(CNC(=O)[C@@H]2CCCN2C(=O)[C@H](NS(N)(=O)=O)C(c2ccccc2)c2ccccc2)cc1F
AUC [3]: 3430 ng·h/mL
Cmax [7]: 2400 ng/mL
Ki (Prothrombin): 0.008 nM
